# From ChEMBL document CHEMBL4354828, “Discovery of Taniborbactam (VNRX-5133): A Broad-Spectrum Serine- and Metallo-β-lactamase Inhibitor for Carbapenem-Resistant Bacterial Infections” (J Med Chem, 2020)
# Assays:
# [1] = Inhibition of bacterial KPC-2 using imipenem as substrate preincubated for 15 mins followed by susbtrate addition and measured after 10 mins by spectrophotometric method; design: species or system Bacteria
# [2] = test system: Klebsiella pneumoniae; assay: Inhibition of OXA-48 in Klebsiella pneumoniae assessed as meropenem antibacterial activity at 4 ug/ml after 16 to 20 hrs by CLSI-based microbroth dilution method (Rvb >= […] ug/ml)
# [3] = test system: Pseudomonas aeruginosa; assay: Inhibition of VIM in Pseudomonas aeruginosa CDC-0457 assessed as piperacillin antibacterial activity at 16 ug/ml after 16 to 20 hrs by CLSI-based microbroth dilution method
# [4] = test system: Klebsiella pneumoniae; assay: Inhibition of KPC-2/SHV12/TEM-1 in Klebsiella pneumoniae CDC-0361 assessed as cefepime antibacterial activity at 8 ug/ml after 16 to 20 hrs by CLSI-based microbroth dilution method (reference value: […] ug/ml)
# [5] = test system: Klebsiella pneumoniae; assay: Inhibition of KPC-2 in Klebsiella pneumoniae assessed as meropenem antibacterial activity at 4 ug/ml after 16 to 20 hrs by CLSI-based microbroth dilution method (Rvb >= […] ug/ml)
# [6] = test system: Escherichia coli; assay: Inhibition of NDM-1/CMY-6/OXA-1 in Escherichia coli CDC-0055 assessed as piperacillin antibacterial activity at 16 ug/ml after 16 to 20 hrs by CLSI-based microbroth dilution method
# Outline: (§1)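 MDR β-lactamase-producing Gram-negative clinical isolates. […] MIC was reported as the inhibitor concentration that restores the partner's antibacterial activity.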
# [7] = test system: Klebsiella pneumoniae; assay: Inhibition of OXA-232/OXA-9/TEM-1A/CTX-M-15/OXA-1 in Klebsiella pneumoniae CDC-0066 assessed as meropenem antibacterial activity at 4 ug/ml after 16 to 20 hrs by CLSI-based microbroth dilution method (reference value: […] ug/ml)
# [8] = test system: Escherichia coli; assay: Inhibition of NDM in Escherichia coli CDC-0452 assessed as meropenem antibacterial activity at 4 ug/ml after 16 to 20 hrs by CLSI-based microbroth dilution method (reference value: […] ug/ml)
# [9] = test system: Klebsiella pneumoniae; assay: Inhibition of OXA-232/OXA-9/TEM-1A/CTX-M-15/OXA-1 in Klebsiella pneumoniae CDC-0066 assessed as cefepime antibacterial activity at 8 ug/ml after 16 to 20 hrs by CLSI-based microbroth dilution method (Rvb > […] ug/ml)
# [10] = test system: Escherichia coli; assay: Inhibition of NDM in Escherichia coli CDC-0452 assessed as cefepime antibacterial activity after 16 to 20 hrs by CLSI-based microbroth dilution method (reference value: […] ug/ml)
# [11] = test system: Klebsiella pneumoniae; assay: Inhibition of KPC-2/SHV12/TEM-1 in Klebsiella pneumoniae CDC-0361 assessed as piperacillin antibacterial activity at 16 ug/ml after 16 to 20 hrs by CLSI-based microbroth dilution method (Rvb > […] ug/ml)
# [12] = test system: Klebsiella pneumoniae ATCC BAA-1705; assay: Inhibition of KPC-2 in Klebsiella pneumoniae ATCC BAA 1705 assessed as meropenem antibacterial activity at 4 ug/ml after 16 to 20 hrs by CLSI-based microbroth dilution method (reference value: […] ug/ml)
# [13] = test system: Klebsiella pneumoniae ATCC BAA-1705; assay: Inhibition of KPC-2 in Klebsiella pneumoniae ATCC BAA 1705 assessed as piperacillin antibacterial activity at 16 ug/ml after 16 to 20 hrs by CLSI-based microbroth dilution method (Rvb > […] ug/ml)
# [14] = test system: Pseudomonas aeruginosa; assay: Inhibition of VIM in Pseudomonas aeruginosa CDC-0457 assessed as cefepime antibacterial activity at 8 ug/ml after 16 to 20 hrs by CLSI-based microbroth dilution method
# [15] = test system: Pseudomonas aeruginosa; assay: Inhibition of VIM in Pseudomonas aeruginosa CDC-0457 assessed as meropenem antibacterial activity at 4 ug/ml after 16 to 20 hrs by CLSI-based microbroth dilution method
# [16] = test system: Pseudomonas aeruginosa; assay: Inhibition of KPC-2/PDC-42 in Pseudomonas aeruginosa CDC-0356 assessed as piperacillin antibacterial activity at 16 ug/ml after 16 to 20 hrs by CLSI-based microbroth dilution method (Rvb > […] ug/ml)
# [17] = test system: Escherichia coli; assay: Inhibition of NDM-1/CMY-6/OXA-1 in Escherichia coli CDC-0055 assessed as cefepime antibacterial activity at 8 ug/ml after 16 to 20 hrs by CLSI-based microbroth dilution method; outline: as §1
# [18] = test system: Klebsiella pneumoniae; assay: Inhibition of OXA-232/OXA-9/TEM-1A/CTX-M-15/OXA-1 in Klebsiella pneumoniae CDC-0066 assessed as piperacillin antibacterial activity at 16 ug/ml after 16 to 20 hrs by CLSI-based microbroth dilution method (Rvb > […] ug/ml)
# [19] = test system: Pseudomonas aeruginosa; assay: Inhibition of KPC-2/PDC-42 in Pseudomonas aeruginosa CDC-0356 assessed as meropenem antibacterial activity at 4 ug/ml after 16 to 20 hrs by CLSI-based microbroth dilution method (reference value: […] ug/ml)
# [20] = Inhibition of bacterial VIM-2 using nitrocefin as substrate preincubated for 15 mins followed by susbtrate addition and measured after 10 mins by spectrophotometric method; design: species or system Bacteria
# Outline: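 Purified β-lactamase inhibition. IC50 values are the average of duplicates unless otherwise indicated.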
# [21] = test system: Klebsiella pneumoniae; assay: Inhibition of VIM-27/CTX-M-15/SHV-11/OXA-1 in Klebsiella pneumoniae CDC-0040 assessed as cefepime antibacterial activity at 8 ug/ml after 16 to 20 hrs by CLSI-based microbroth dilution method
# [22] = test system: Klebsiella pneumoniae; assay: Inhibition of KPC-2/SHV12/TEM-1 in Klebsiella pneumoniae CDC-0361 assessed as meropenem antibacterial activity at 4 ug/ml after 16 to 20 hrs by CLSI-based microbroth dilution method (reference value: […] ug/ml)
# [23] = test system: Klebsiella pneumoniae; assay: Inhibition of VIM-27/CTX-M-15/SHV-11/OXA-1 in Klebsiella pneumoniae CDC-0040 assessed as meropenem antibacterial activity at 4 ug/ml after 16 to 20 hrs by CLSI-based microbroth dilution method
# [24] = test system: Klebsiella pneumoniae; assay: Inhibition of VIM-27/CTX-M-15/SHV-11/OXA-1 in Klebsiella pneumoniae CDC-0040 assessed as piperacillin antibacterial activity at 16 ug/ml after 16 to 20 hrs by CLSI-based microbroth dilution method
# [25] = test system: Klebsiella pneumoniae; assay: Inhibition of VIM-4 in Klebsiella pneumoniae assessed as meropenem antibacterial activity at 4 ug/ml after 16 to 20 hrs by CLSI-based microbroth dilution method (Rvb >= […] ug/ml)
# [26] = target: Beta-lactamase VIM-2 (Pseudomonas aeruginosa) (UniProt Q9K2N0); assay: Inhibition of VIM-2 in Pseudomonas aeruginosa assessed as meropenem antibacterial activity at 4 ug/ml after 16 to 20 hrs by CLSI-based microbroth dilution method (Rvb >= […] ug/ml)
# [27] = Inhibition of bacterial AmpC using nitrocefin as substrate preincubated for 15 mins followed by susbtrate addition and measured after 10 mins by spectrophotometric method; design: species or system Bacteria
# [28] = test system: Klebsiella pneumoniae ATCC BAA-1705; assay: Inhibition of KPC-2 in Klebsiella pneumoniae ATCC BAA 1705 assessed as cefepime antibacterial activity at 8 ug/ml after 16 to 20 hrs by CLSI-based microbroth dilution method; outline: as §1
# [29] = test system: Pseudomonas aeruginosa; assay: Inhibition of KPC-2/PDC-42 in Pseudomonas aeruginosa CDC-0356 assessed as cefepime antibacterial activity at 8 ug/ml after 16 to 20 hrs by CLSI-based microbroth dilution method (Rvb > […] ug/ml)
# [30] = test system: Escherichia coli; assay: Inhibition of NDM-1/CMY-6/OXA-1 in Escherichia coli CDC-0055 assessed as meropenem antibacterial activity at 4 ug/ml after 16 to 20 hrs by CLSI-based microbroth dilution method (reference value: […] ug/ml)
# [31] = Inhibition of bacterial OXA-48 using nitrocefin as substrate preincubated for 15 mins followed by susbtrate addition and measured after 10 mins by spectrophotometric method; design: species or system Bacteria
# [32] = test system: Escherichia coli; assay: Inhibition of NDM in Escherichia coli CDC-0452 assessed as piperacillin antibacterial activity at 16 ug/ml after 16 to 20 hrs by CLSI-based microbroth dilution method (Rvb > […] ug/ml)
SMILES,MIC [3],MIC [4],MIC [6],MIC [7],MIC [8],MIC [9],MIC [10],MIC [11],MIC [12],MIC [13],MIC [14],MIC [15],MIC [16],MIC [17],MIC [18],MIC [19],MIC [21],MIC [22],MIC [23],MIC [24],further results
N[C@H]1CC[C@H](CC(=O)N[C@H]2Cc3cccc(C(=O)O)c3OB2O)CC1,> 16 µg/mL,0.015 µg/mL,> 16 µg/mL,8 µg/mL,8 µg/mL,4 µg/mL,4 µg/mL,2 µg/mL,0.015 µg/mL,4 µg/mL,2 µg/mL,> 16 µg/mL,4 µg/mL,> 16 µg/mL,> 16 µg/mL,4 µg/mL,> 16 µg/mL,0.015 µg/mL,> 16 µg/mL,> 16 µg/mL,IC50 [1]: 30 nM; MIC [2]: 2 µg/mL; MIC [5]: 2 µg/mL; IC50 [20]: 150 nM; MIC [25]: 2 µg/mL; MIC [26]: 2 µg/mL; IC50 [27]: 30 nM; MIC [28]: 0.125 µg/mL; MIC [29]: 4 µg/mL; MIC [30]: 8 µg/mL; IC50 [31]: 2240 nM; MIC [32]: > 16 µg/mL
CC(=O)N[C@H]1Cc2cccc(C(=O)O)c2OB1O,> 16 µg/mL,0.0079 µg/mL,> 16 µg/mL,2 µg/mL,8 µg/mL,1 µg/mL,8 µg/mL,2 µg/mL,0.0079 µg/mL,2 µg/mL,> 16 µg/mL,> 16 µg/mL,2 µg/mL,> 16 µg/mL,> 16 µg/mL,2 µg/mL,> 16 µg/mL,0.0079 µg/mL,> 16 µg/mL,> 16 µg/mL,MIC [28]: 0.0079 µg/mL; MIC [29]: 2 µg/mL; MIC [30]: 16 µg/mL; MIC [32]: > 16 µg/mL
